Measurements as given in ChEMBL document CHEMBL2177085 (J Med Chem, 2012).
One block for each compound: values may come before it.

Assays:
[1] = Inhibition of angiogenesis in chick embryo model assessed as reduction in vessel growth at 26 nM incubated for 24 hrs; type: functional, Gallus gallus
How it was run: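 White leghorn eggs incubated at 37.5 °C, 62% humidity. At 70 h, albumen removed and shell windowed. From 75 h, 15 agarose pellets (from a 26 mM DMSO stock in 2% agarose; final concentration 26 nM) placed on the area vasculosa.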

[2] = target: Protein kinase C epsilon type (Homo sapiens) (UniProt Q02156); assay: Inhibition of PKCepsilon assessed as enzyme residual activity at 10 uM relative to untreated control
Chain of Protein kinase C epsilon type (Homo sapiens) (Q02156 whole entry): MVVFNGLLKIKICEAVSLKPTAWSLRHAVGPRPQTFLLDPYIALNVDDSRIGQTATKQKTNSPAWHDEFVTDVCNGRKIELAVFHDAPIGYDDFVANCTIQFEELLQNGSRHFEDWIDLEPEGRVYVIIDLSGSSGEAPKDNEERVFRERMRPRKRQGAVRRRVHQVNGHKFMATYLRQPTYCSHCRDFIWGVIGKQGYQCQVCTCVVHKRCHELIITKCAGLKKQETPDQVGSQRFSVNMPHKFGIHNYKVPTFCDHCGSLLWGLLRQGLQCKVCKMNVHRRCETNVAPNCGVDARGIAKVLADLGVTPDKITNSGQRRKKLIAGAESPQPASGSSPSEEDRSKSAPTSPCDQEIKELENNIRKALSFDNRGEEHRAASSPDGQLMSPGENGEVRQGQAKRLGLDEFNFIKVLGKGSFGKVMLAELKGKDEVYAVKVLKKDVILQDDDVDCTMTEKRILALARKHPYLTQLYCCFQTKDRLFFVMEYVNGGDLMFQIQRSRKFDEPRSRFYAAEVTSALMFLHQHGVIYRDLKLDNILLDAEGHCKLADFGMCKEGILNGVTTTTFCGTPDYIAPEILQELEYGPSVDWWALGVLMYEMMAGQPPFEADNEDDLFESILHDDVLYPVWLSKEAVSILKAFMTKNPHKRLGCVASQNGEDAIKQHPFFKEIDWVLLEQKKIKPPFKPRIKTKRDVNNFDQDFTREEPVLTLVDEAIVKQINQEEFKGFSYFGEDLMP
How it was run: (§1)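 Residual kinase activity at 10 μM compound, determined by a commercial kinase profiling service (Millipore) across 15 kinases of different classes. Each compound tested in duplicate.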

[3] = tested on: MKN-45; assay: Induction of apoptosis in human MKN45 assessed as accumulation at subG1 phase at 5 uM incubated for 7 days by flow cytometry (reference value: 10.9 +/- 3.2%); type: functional
[4] = tested on: MKN-45; assay: Cytotoxic activity against human MKN45 cells assessed as cell viability at 0.5 uM incubated for 5 days by MTT assay; type: functional; settings: MKN-45, 120 h, read-out: Activity
How it was run: (§2)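 MTT viability: exponentially growing cells, 10 000 viable cells/well in RPMI plated overnight, then exposed to test compounds for 3 days (HT-29, Molm-14) or 5 days (Mkn-45) at 37 °C, 5% CO2. MTT added for 4 h, then SDS/HCl solubilization overnight and absorbance read at 562 nm. Viability is expressed relative to untreated cells (100%). Triplicate.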

[5] = tested on: MKN-45; assay: Cytotoxic activity against human MKN45 cells assessed as cell viability at 10 uM incubated for 5 days by MTT assay; type: functional; settings: MKN-45, 120 h, read-out: Activity; how it was run: as §2
[6] = tested on: MOLM-14; assay: Cytotoxic activity against human MOLM14 cells assessed as cell viability at 0.5 uM incubated for 3 days by MTT assay; type: functional; settings: MOLM-14, 72 h, read-out: Activity; how it was run: as §2
[7] = tested on: MKN-45; assay: Cytotoxic activity against human MKN45 cells assessed as cell viability at 20 uM incubated for 5 days by MTT assay; type: functional; settings: MKN-45, 120 h, read-out: Activity; how it was run: as §2
[8] = target: CDK6/cyclin D3 (Homo sapiens) (UniProt P30281+Q00534); assay: Inhibition of CDK6/cyclinD3 assessed as enzyme residual activity at 10 uM relative to untreated control; type: protein-complex assay; how it was run: as §1
[9] = tested on: HUVEC; assay: Induction of apoptosis in human HUVEC assessed as accumulation at subG1 phase at 2.6 uM incubated for 4 days by flow cytometry (reference value: 15.4 +/- 1.5%); type: functional
[10] = target: Hepatocyte growth factor receptor (Homo sapiens) (UniProt P08581); assay: Inhibition of MET assessed as enzyme residual activity at 10 uM relative to untreated control; how it was run: as §1
[11] = target: Platelet-derived growth factor receptor beta (Homo sapiens) (UniProt P09619); assay: Inhibition of PDGFRbeta assessed as enzyme residual activity at 10 uM relative to untreated control; how it was run: as §1
Chain of Platelet-derived growth factor receptor beta (Homo sapiens) (P09619 whole entry): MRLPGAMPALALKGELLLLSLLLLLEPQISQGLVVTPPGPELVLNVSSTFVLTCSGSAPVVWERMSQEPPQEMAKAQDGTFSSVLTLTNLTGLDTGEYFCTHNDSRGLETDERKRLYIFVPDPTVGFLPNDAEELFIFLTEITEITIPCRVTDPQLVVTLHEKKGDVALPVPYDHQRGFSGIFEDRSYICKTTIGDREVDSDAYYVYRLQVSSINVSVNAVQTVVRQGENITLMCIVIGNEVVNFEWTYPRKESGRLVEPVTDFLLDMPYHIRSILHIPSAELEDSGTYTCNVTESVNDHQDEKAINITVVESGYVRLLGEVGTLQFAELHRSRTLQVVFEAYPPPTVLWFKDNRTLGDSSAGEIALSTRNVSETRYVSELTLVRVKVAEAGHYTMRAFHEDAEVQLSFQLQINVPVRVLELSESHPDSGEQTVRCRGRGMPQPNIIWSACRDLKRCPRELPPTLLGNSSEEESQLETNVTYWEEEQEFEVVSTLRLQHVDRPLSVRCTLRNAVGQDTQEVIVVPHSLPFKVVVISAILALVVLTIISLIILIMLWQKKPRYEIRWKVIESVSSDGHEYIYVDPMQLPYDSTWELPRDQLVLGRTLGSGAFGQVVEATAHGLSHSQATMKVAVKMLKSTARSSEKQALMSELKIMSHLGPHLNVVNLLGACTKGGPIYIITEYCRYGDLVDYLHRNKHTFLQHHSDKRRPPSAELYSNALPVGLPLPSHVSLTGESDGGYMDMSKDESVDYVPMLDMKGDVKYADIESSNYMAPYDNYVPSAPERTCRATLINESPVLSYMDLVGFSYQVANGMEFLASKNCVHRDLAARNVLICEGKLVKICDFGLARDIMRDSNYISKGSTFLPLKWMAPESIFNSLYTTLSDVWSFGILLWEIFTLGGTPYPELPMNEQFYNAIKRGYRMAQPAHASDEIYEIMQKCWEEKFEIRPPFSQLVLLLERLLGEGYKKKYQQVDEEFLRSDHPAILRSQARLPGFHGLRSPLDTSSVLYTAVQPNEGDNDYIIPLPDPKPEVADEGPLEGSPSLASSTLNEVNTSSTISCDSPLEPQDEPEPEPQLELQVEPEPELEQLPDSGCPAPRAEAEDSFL

[12] = target: Receptor-type tyrosine-protein kinase FLT3 (Homo sapiens) (UniProt P36888); assay: Inhibition of FLT3 assessed as enzyme residual activity at 10 uM relative to untreated control; how it was run: as §1
[13] = tested on: HUVEC; assay: Induction of apoptosis in human HUVEC assessed as accumulation at subG1 phase at 0.79 uM incubated for 4 days by flow cytometry (reference value: 15.4 +/- 1.5%); type: functional
[14] = target: Protein kinase C alpha type (Homo sapiens) (UniProt P17252); assay: Inhibition of PKCalpha assessed as enzyme residual activity at 10 uM relative to untreated control; how it was run: as §1
[15] = tested on: MOLM-14; assay: Cytotoxic activity against human MOLM14 cells assessed as cell viability at 20 uM incubated for 3 days by MTT assay; type: functional; settings: MOLM-14, 72 h, read-out: Activity; how it was run: as §2
[16] = target: Cyclin-dependent kinase 1/cyclin B1 (Homo sapiens) (UniProt P06493+P14635); assay: Inhibition of CDK1/cyclinB assessed as enzyme residual activity at 10 uM relative to untreated control; type: protein-complex assay; how it was run: as §1
[17] = target: Protein kinase C iota type (Homo sapiens) (UniProt P41743); assay: Inhibition of PKCiota assessed as enzyme residual activity at 10 uM relative to untreated control; how it was run: as §1
[18] = tested on: MKN-45; assay: Cytotoxic activity against human MKN45 cells assessed as cell viability at 1 uM incubated for 5 days by MTT assay; type: functional; settings: MKN-45, 120 h, read-out: Activity; how it was run: as §2
[19] = tested on: MKN-45; assay: Induction of apoptosis in human MKN45 assessed as accumulation at subG1 phase at 10 uM incubated for 7 days by flow cytometry (reference value: 10.9 +/- 3.2%); type: functional
[20] = tested on: MKN-45; assay: Cytotoxic activity against human MKN45 cells assessed as cell viability at 50 uM incubated for 5 days by MTT assay; type: functional; settings: MKN-45, 120 h, read-out: Activity; how it was run: as §2
[21] = tested on: MOLM-14; assay: Cytotoxic activity against human MOLM14 cells assessed as cell viability at 50 uM incubated for 3 days by MTT assay; type: functional; settings: MOLM-14, 72 h, read-out: Activity; how it was run: as §2
[22] = target: RAF proto-oncogene serine/threonine-protein kinase (Homo sapiens) (UniProt P04049); assay: Inhibition of c-RAF assessed as enzyme residual activity at 10 uM relative to untreated control; how it was run: as §1
Chain of RAF proto-oncogene serine/threonine-protein kinase (Homo sapiens) (P04049 whole entry): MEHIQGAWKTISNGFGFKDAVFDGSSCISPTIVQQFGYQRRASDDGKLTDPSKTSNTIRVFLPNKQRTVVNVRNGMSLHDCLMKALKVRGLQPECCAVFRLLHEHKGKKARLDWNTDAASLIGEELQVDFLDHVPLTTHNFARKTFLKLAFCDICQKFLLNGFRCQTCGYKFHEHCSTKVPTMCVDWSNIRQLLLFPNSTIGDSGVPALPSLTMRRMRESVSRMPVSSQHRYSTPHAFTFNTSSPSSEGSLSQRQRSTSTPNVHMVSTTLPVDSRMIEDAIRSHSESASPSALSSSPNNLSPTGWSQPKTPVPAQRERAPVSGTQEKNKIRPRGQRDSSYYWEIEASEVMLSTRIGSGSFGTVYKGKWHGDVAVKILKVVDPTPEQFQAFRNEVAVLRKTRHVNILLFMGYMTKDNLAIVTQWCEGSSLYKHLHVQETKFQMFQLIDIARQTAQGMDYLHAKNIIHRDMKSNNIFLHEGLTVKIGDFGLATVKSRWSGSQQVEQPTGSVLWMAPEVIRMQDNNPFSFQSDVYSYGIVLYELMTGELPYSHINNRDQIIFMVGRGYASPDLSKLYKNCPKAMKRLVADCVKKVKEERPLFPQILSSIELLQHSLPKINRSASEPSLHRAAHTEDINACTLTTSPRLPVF

[23] = tested on: MKN-45; assay: Cytotoxic activity against human MKN45 cells assessed as cell viability at 5 uM incubated for 5 days by MTT assay; type: functional; settings: MKN-45, 120 h, read-out: Activity; how it was run: as §2
[24] = tested on: MKN-45; assay: Induction of apoptosis in human MKN45 assessed as accumulation at subG1 phase at 20 uM incubated for 7 days by flow cytometry (reference value: 10.9 +/- 3.2%); type: functional
[25] = target: Angiopoietin-1 receptor (Homo sapiens) (UniProt Q02763); assay: Inhibition of TIE2 assessed as enzyme residual activity at 10 uM relative to untreated control; how it was run: as §1
Chain of Angiopoietin-1 receptor (Homo sapiens) (Q02763 whole entry): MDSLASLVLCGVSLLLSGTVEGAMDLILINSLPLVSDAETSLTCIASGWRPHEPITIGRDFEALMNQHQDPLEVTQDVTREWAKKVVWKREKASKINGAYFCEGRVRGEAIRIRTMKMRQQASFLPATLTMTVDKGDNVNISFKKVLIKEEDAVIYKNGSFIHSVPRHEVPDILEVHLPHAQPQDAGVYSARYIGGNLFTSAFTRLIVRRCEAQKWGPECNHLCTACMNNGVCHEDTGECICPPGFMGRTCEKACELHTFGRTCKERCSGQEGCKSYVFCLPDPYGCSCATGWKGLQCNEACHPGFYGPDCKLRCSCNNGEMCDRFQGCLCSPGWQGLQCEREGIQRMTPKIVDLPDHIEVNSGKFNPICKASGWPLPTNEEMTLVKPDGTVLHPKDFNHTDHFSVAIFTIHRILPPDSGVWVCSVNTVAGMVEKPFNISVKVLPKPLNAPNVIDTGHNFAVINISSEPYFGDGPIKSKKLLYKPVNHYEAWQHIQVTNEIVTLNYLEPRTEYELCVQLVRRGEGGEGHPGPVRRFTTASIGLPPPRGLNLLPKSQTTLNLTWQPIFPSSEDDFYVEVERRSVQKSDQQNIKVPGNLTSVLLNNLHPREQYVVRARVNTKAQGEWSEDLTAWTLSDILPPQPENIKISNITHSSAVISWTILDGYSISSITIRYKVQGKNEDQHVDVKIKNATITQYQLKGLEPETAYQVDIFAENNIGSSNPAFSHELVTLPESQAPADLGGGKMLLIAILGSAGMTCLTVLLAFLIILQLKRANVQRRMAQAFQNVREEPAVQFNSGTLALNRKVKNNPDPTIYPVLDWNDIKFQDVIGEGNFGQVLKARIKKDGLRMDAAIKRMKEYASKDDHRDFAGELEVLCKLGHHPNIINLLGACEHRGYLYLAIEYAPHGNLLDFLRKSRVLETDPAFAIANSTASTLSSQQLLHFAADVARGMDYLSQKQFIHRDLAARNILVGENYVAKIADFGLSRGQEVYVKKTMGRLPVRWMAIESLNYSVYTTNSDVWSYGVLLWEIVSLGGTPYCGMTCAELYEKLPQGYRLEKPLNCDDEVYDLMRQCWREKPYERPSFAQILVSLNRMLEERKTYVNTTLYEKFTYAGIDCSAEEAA

[26] = target: Cyclin-dependent kinase 2/cyclin A (Homo sapiens) (UniProt P24941+P20248+P78396); assay: Inhibition of CDK2/cyclinA assessed as enzyme residual activity at 10 uM relative to untreated control; type: protein-complex assay; how it was run: as §1
[27] = target: T1, Glycogen synthase kinase-3 beta (Homo sapiens, UniProt P49841); assay: Inhibition of GSK3beta assessed as enzyme residual activity at 10 uM relative to untreated control; how it was run: as §1
[28] = tested on: MOLM-14; assay: Cytotoxic activity against human MOLM14 cells assessed as cell viability at 10 uM incubated for 3 days by MTT assay; type: functional; settings: MOLM-14, 72 h, read-out: Activity; how it was run: as §2
[29] = tested on: MKN-45; assay: Induction of apoptosis in human MKN45 assessed as accumulation at subG1 phase at 15 uM incubated for 7 days by flow cytometry (reference value: 10.9 +/- 3.2%); type: functional
[30] = target: T1, Glycogen synthase kinase-3 beta; assay: Inhibition of GSK3beta
How it was run: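 IC50 determined by a commercial kinase profiling service (Millipore IC50 Profiler); duplicate testing.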

[31] = target: Vascular endothelial growth factor receptor 2 (Homo sapiens, UniProt P35968); assay: Inhibition of VEGFR2 assessed as enzyme residual activity at 10 uM relative to untreated control; how it was run: as §1
Chain of Vascular endothelial growth factor receptor 2 (P35968 whole entry): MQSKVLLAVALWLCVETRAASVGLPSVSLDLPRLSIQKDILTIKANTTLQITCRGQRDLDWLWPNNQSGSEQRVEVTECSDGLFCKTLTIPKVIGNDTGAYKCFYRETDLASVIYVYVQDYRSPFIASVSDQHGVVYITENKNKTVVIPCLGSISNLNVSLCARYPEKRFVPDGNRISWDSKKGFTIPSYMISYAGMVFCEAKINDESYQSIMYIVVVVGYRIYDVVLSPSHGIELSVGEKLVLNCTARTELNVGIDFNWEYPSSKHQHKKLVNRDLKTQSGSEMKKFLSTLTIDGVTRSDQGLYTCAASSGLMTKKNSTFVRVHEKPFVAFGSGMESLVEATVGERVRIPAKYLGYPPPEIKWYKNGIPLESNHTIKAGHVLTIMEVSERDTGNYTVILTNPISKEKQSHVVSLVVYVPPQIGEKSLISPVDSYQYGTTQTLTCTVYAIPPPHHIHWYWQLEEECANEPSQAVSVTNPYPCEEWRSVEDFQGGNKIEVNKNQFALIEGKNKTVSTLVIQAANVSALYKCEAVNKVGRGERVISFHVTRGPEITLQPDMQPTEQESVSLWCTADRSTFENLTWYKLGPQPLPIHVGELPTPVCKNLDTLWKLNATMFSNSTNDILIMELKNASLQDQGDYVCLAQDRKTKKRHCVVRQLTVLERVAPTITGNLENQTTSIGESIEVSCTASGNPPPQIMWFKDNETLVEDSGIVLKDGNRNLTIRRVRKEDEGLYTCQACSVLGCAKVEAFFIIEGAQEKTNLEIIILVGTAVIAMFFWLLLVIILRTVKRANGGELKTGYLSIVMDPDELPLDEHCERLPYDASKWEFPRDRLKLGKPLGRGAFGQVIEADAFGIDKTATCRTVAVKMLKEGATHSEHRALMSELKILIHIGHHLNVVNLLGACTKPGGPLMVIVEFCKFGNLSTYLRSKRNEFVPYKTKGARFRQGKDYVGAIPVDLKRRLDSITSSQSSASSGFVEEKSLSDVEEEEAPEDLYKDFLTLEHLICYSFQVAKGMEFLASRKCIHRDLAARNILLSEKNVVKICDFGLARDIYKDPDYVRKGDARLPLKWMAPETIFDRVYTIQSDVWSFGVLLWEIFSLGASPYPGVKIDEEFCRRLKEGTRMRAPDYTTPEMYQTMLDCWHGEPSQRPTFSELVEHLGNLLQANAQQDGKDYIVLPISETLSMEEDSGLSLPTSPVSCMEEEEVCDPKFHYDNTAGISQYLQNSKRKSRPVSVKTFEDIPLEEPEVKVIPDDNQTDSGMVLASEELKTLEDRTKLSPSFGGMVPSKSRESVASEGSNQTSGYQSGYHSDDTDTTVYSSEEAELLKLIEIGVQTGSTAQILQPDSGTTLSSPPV

[32] = tested on: MOLM-14; assay: Cytotoxic activity against human MOLM14 cells assessed as cell viability at 1 uM incubated for 3 days by MTT assay; type: functional; settings: MOLM-14, 72 h, read-out: Activity; how it was run: as §2
[33] = target: Protein kinase C gamma type (Homo sapiens) (UniProt P05129); assay: Inhibition of PKCgamma assessed as enzyme residual activity at 10 uM relative to untreated control; how it was run: as §1
[34] = tested on: MKN-45; assay: Induction of apoptosis in human MKN45 assessed as accumulation at subG1 phase at 1 uM incubated for 7 days by flow cytometry (reference value: 10.9 +/- 3.2%); type: functional
[35] = target: Epidermal growth factor receptor (Homo sapiens) (UniProt P00533); assay: Inhibition of EGFR assessed as enzyme residual activity at 10 uM relative to untreated control; how it was run: as §1

Structure (SMILES): COc1ccccc1C1=C(c2c[nH]c3ncccc23)C(=O)NC1=O
inhibition (INH) [1]: 30%

Activity [2]: 77%
Activity [8]: 99%
Activity [10]: 109%
Activity [11]: 84%
Activity [12]: 2%
Activity [14]: 89%
Activity [16]: 92%
Activity [17]: 69%
Activity [22]: 111%
Activity [25]: 77%
Activity [26]: 94%
Activity [27]: 50%
IC50 [30]: ≥ 10 µM
Activity [31]: 0%
Activity [33]: 93%
Activity [35]: 97%
Structure (SMILES): COc1cc(C2=C(c3c[nH]c4ncccc34)C(=O)NC2=O)cc(OC)c1OC
Activity [3]: 16.3%
viability at 0.5 µM [4]: 113%
viability at 10 µM [5]: 58.7%
viability at 0.5 µM [6]: 65.9%
inhibition (INH) [1]: 61%
viability at 20 µM [7]: 57.1%
Activity [9]: 49.2%
Activity [13]: 26.7%
viability at 20 µM [15]: 3.56%
viability at 1 µM [18]: 110%
Activity [19]: 37.8%
viability at 50 µM [20]: 44.7%
viability at 50 µM [21]: 1.77%
viability at 5 µM [23]: 86.8%
Activity [24]: 65.9%
viability at 10 µM [28]: 4.41%
Activity [29]: 50.7%
viability at 1 µM [32]: 38.9%
Activity [34]: 9.3%
